Source: ChEMBL document CHEMBL2146385, “Synthesis and antiviral evaluation of bis(POM) prodrugs of (E)-[4'-phosphono-but-2'-en-1'-yl]purine nucleosides” (Eur J Med Chem, 2012)
Active and inactive are the calls of the source. No cut-off for these calls is given here.

What was measured:
Vaccinia virus = experiment: Antiviral activity against Vaccinia virus infected in HEL assessed as inhibition of virus-induced cytopathicity after 3 days; format: functional, organism-based; details: Orthopoxvirus vaccinia, 72 h
[1] = Cytotoxicity against HEL after 3 days; format: cell-based; details: human, HEL cells
Outline: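 HEL cells were seeded at 5×10^3 cells/well and allowed to grow for 24 h, then given medium with varying compound concentrations. After 3 days at 37 °C, cells were counted with a Coulter counter.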

[2] = Cytotoxicity against HEL assessed as minimum compound concentration causes microscopically detectable alteration of cell morphology after 3 days; format: cell-based; details: human, HEL cells
Human alphaherpesvirus 3 [3] = experiment: Antiviral activity against VZV OKA expressing thymidine kinase infected in HEL cells assessed as inhibition of virus-induced cytopathogenicity after 3 days; format: functional, cell-based; details: Human alphaherpesvirus 3, strain Oka vaccine, 72 h
Coxsackievirus B4 = experiment: Antiviral activity against Coxsackievirus B4 infected in human HeLa assessed as inhibition of virus-induced cytopathicity after 3 days; format: functional, organism-based
Outline: (§1)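 Confluent cell monolayers infected with 100 CCID50 of virus in the presence of test compound at 100, 20,... μM. Cytopathicity was scored once it was complete in untreated infected controls.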

Human alphaherpesvirus 3 [4] = experiment: Antiviral activity against thymidine kinase-deficient VZV 07/1 infected in human HEL cells assessed as reduction of virus-induced cytopathogenicity after 3 days; format: functional, organism-based; details: Human alphaherpesvirus 3, 07/1, HEL, 72 h
Influenza A virus [5] = experiment: Antiviral activity against Influenza A virus H1N1 infected in MDCK assessed as inhibition of virus-induced cytopathicity after 3 days; format: functional, organism-based
Influenza B virus = experiment: Antiviral activity against Influenza B virus infected in MDCK assessed as inhibition of virus-induced cytopathicity after 3 days; format: functional, organism-based
Human alphaherpesvirus 1 [6] = experiment: Antiviral activity against HSV1 KOS infected in HEL assessed as inhibition of virus-induced cytopathicity after 3 days; format: functional, organism-based; details: Human alphaherpesvirus 1, KOS, 72 h
Human alphaherpesvirus 2 = experiment: Antiviral activity against HSV2 G infected in HEL assessed as inhibition of virus-induced cytopathicity after 3 days; format: functional, organism-based; details: Human alphaherpesvirus 2, strain G, 72 h; outline: as §1
Human alphaherpesvirus 1 [7] = experiment: Antiviral activity against acyclovir-resistant thymidine kinase deficient HSV1 KOS infected in HEL assessed as inhibition of virus-induced cytopathicity after 3 days; format: functional, organism-based; details: Human alphaherpesvirus 1, KOS, 72 h
[8] = system: Mammalian orthoreovirus 1; experiment: Antiviral activity against Reovirus-1 infected in african green monkey Vero assessed as inhibition of virus-induced cytopathicity after 3 days; format: functional, organism-based; outline: as §1
Punta Toro virus = experiment: Antiviral activity against Punta Toro virus infected in african green monkey Vero assessed as inhibition of virus-induced cytopathicity after 3 days; format: functional, organism-based; outline: as §1
Influenza A virus [9] = experiment: Antiviral activity against Influenza A virus H3N2 infected in MDCK assessed as inhibition of virus-induced cytopathicity after 3 days; format: functional, organism-based
[10] = system: Vesicular stomatitis virus; experiment: Antiviral activity against Vesicular stomatitis virus infected in human HeLa assessed as inhibition of virus-induced cytopathicity after 3 days; format: functional, organism-based
[11] = system: Respiratory syncytial virus; experiment: Antiviral activity against Respiratory syncytial virus infected in human HeLa assessed as inhibition of virus-induced cytopathicity after 3 days; format: functional, organism-based; outline: as §1
Sindbis virus = experiment: Antiviral activity against Sindbis virus infected in african green monkey Vero assessed as inhibition of virus-induced cytopathicity after 3 days; format: functional, organism-based; outline: as §1
[12] = system: Vesicular stomatitis virus; experiment: Antiviral activity against Vesicular stomatitis virus infected in MDCK assessed as inhibition of virus-induced cytopathicity after 3 days; format: functional, organism-based
Human respirovirus 3 = experiment: Antiviral activity against Parainfluenza-3 virus infected in african green monkey Vero assessed as inhibition of virus-induced cytopathicity after 3 days; format: functional, organism-based; outline: as §1

| Compound | EC50 (Vaccinia virus) | CC50 at 72 h [1] | MCC at 72 h [2] | EC50 (Human alphaherpesvirus 3 [3]) | Activity (Coxsackievirus B4) | EC50 (Human alphaherpesvirus 3 [4]) | Activity (Influenza A virus [5]) | Activity (Influenza B virus) | EC50 (Human alphaherpesvirus 1 [6]) | EC50 (Human alphaherpesvirus 2) | EC50 (Human alphaherpesvirus 1 [7]) | Activity [8] | Activity (Punta Toro virus) | Activity (Influenza A virus [9]) | Activity [10] | Activity [11] | Activity (Sindbis virus) | Activity [12] | Activity (Human respirovirus 3) |
| --- | --- | --- | --- | --- | --- | --- | --- | --- | --- | --- | --- | --- | --- | --- | --- | --- | --- | --- | --- |
| Nc1nc2c(ncn2COCCO)c(=O)[nH]1 [ACYCLOVIR] | > 250 µM | 134 µM | > 100 µM |  |  |  |  |  |  |  |  |  |  |  |  |  |  |  |  |
| CCCCNc1ncnc2c1ncn2C/C=C/CP(=O)(OCOC(=O)C(C)(C)C)OCOC(=O)C(C)(C)C | > 100 µM | 37.2 µM | > 100 µM | 100 µM | inactive | > 100 µM | inactive | inactive | > 100 µM | > 100 µM | > 100 µM | inactive | inactive | inactive | inactive | inactive | inactive | inactive | inactive |
| CC(C)(C)C(=O)OCOP(=O)(C/C=C/Cn1cnc2c(Cl)nc(N)nc21)OCOC(=O)C(C)(C)C | > 20 µM | 5.4 µM | > 100 µM | 4.4 µM | inactive | 2.2 µM | inactive | inactive | > 20 µM | > 20 µM | > 20 µM | inactive | inactive | inactive | inactive | inactive | inactive | inactive | inactive |
| CC(C)c1ccc(Nc2ncnc3c2ncn3C/C=C/CP(=O)(OCOC(=O)C(C)(C)C)OCOC(=O)C(C)(C)C)cc1 | > 100 µM | 32.3 µM | 100 µM | > 20 µM | inactive | > 20 µM | inactive | inactive | > 100 µM | > 100 µM | > 100 µM | inactive | inactive | inactive | inactive | inactive | inactive | inactive | inactive |
| O=c1[nH]c(=O)n([C@H]2C[C@H](O)[C@@H](CO)O2)cc1/C=C/Br [BRIVUDINE] | 5 µM |  | > 100 µM |  |  |  |  |  | 0.08 µM | 50 µM |  |  |  |  |  |  |  |  |  |
| CC(C)(C)C(=O)OCOP(=O)(C/C=C/Cn1cnc2c(NC3CC3)nc(N)nc21)OCOC(=O)C(C)(C)C | 20 µM | 2.3 µM | > 100 µM | 0.8 µM | inactive | 0.8 µM | inactive | inactive | 16.3 µM | 7.2 µM | 16.3 µM | inactive | inactive | inactive | inactive | inactive | inactive | inactive | inactive |
| C=CCNc1ncnc2c1ncn2C/C=C/CP(=O)(OCOC(=O)C(C)(C)C)OCOC(=O)C(C)(C)C | > 100 µM | > 100 µM | > 100 µM | > 100 µM | inactive | > 100 µM | inactive | inactive | > 100 µM | > 100 µM | > 100 µM | inactive | inactive | inactive | inactive | inactive | inactive | inactive | inactive |
| CC(C)(C)C(=O)OCOP(=O)(C/C=C/Cn1cnc2c(NC3CCCCC3)nc(N)nc21)OCOC(=O)C(C)(C)C | > 100 µM | 9 µM | 100 µM | 6.34 µM | inactive | 20 µM | inactive | inactive | > 100 µM | > 100 µM | > 100 µM | inactive | inactive | inactive | inactive | inactive | inactive | inactive | inactive |
| CCCCNc1nc(N)nc2c1ncn2C/C=C/CP(=O)(OCOC(=O)C(C)(C)C)OCOC(=O)C(C)(C)C | > 100 µM | 60 µM | > 100 µM | 32.4 µM | inactive | 43.6 µM | inactive | inactive | > 100 µM | > 100 µM | > 100 µM | inactive | inactive | inactive | inactive | inactive | inactive | inactive | inactive |
| CC(C)(C)C(=O)OCOP(=O)(C/C=C/Cn1cnc2c(=O)[nH]cnc21)OCOC(=O)C(C)(C)C | > 100 µM | 51.9 µM | > 100 µM | > 100 µM | inactive | > 20 µM | inactive | inactive | > 100 µM | > 100 µM | > 100 µM | inactive | inactive | inactive | inactive | inactive | inactive | inactive | inactive |
| CC(C)(C)C(=O)OCOP(=O)(C/C=C/Cn1cnc2c(NC3CCCCC3)ncnc21)OCOC(=O)C(C)(C)C | > 100 µM | 11.4 µM | 100 µM | 20 µM | inactive | > 20 µM | inactive | inactive | > 100 µM | > 100 µM | > 100 µM | inactive | inactive | inactive | inactive | inactive | inactive | inactive | inactive |
| CC(C)c1ccc(Nc2nc(N)nc3c2ncn3C/C=C/CP(=O)(OCOC(=O)C(C)(C)C)OCOC(=O)C(C)(C)C)cc1 | > 100 µM | 46 µM | > 100 µM | > 20 µM | inactive | > 100 µM | inactive | inactive | > 100 µM | > 100 µM | > 100 µM | inactive | inactive | inactive | inactive | inactive | inactive | inactive | inactive |
| CC(C)(C)C(=O)OCOP(=O)(C/C=C/Cn1cnc2c(NC3CC3)ncnc21)OCOC(=O)C(C)(C)C | > 100 µM | 39.6 µM | > 100 µM | 55.7 µM | inactive | 47.2 µM | inactive | inactive | > 100 µM | > 100 µM | > 100 µM | inactive | inactive | inactive | inactive | inactive | inactive | inactive | inactive |
| CC(C)(C)C(=O)OCOP(=O)(C/C=C/Cn1cnc2c(=O)n3cc[nH]c3nc21)OCOC(=O)C(C)(C)C | > 100 µM |  | > 100 µM | 17.3 µM | inactive | 40.7 µM | inactive | inactive | > 100 µM | > 100 µM | > 100 µM | inactive | inactive | inactive | inactive | inactive | inactive | inactive | inactive |
| Nc1ccn(C[C@@H](CO)OCP(=O)(O)O)c(=O)n1 [CIDOFOVIR] | 10 µM |  |  |  |  |  |  |  | 1.2 µM | 1 µM |  |  |  |  |  |  |  |  |  |
